Eleven molecules from ChEMBL document CHEMBL1127461, “Synthesis of new acyclic pyrimidine nucleoside analogs as potential antiviral drugs” (J Med Chem, 1994) can be followed below.

For series [1], the system named is Human alphaherpesvirus 1. The experiment in a line: In Vitro antiviral activity against HSV-1 at 500 ug/mL concentration. It is filed as functional. The essentials: (§1)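 Mouse embryo cell cultures infected with HSV-1 were exposed to compound at 0.05, 0.5, 5, 50 and 500 μg/mL for 3 days. Infected cultures were then inspected macro- and microscopically, and reduction or inhibition of virus-induced cell destruction was scored. Aciclovir, 5-ethyldeoxyuridine and PMEG served as reference drugs.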

In series [2] the test system is Human alphaherpesvirus 1. The experiment in a line: In Vitro antiviral activity against HSV-1 at 5 ug/mL concentration. Type of series: functional. The essentials:
as §1

The test system of series [3] is Human alphaherpesvirus 1. As to the kind of experiment: In Vitro antiviral activity against HSV-1 at 0.05 ug/mL concentration. It is filed as functional. The method, boiled down:
as §1

Series [4] in a line: In Vitro cytotoxicity […] at 50 ug/mL concentration. It is filed as organism-based. The essentials: (§2)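 Uninfected mouse embryo cell cultures were exposed to compound at 0.05, 0.5, 5, 50 and 500 μg/mL for 3 days. Cultures were then examined macro- and microscopically, and growth inhibition or disruption of the cells was taken as cytotoxicity.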
The subject of series [5] is Human alphaherpesvirus 1. The experiment in a line: In Vitro antiviral activity against HSV-1 at 0.5 ug/mL concentration. It is filed as functional. The method, boiled down: as §1
Series [6] relates to Human alphaherpesvirus 1. The experiment in a line: In Vitro antiviral activity against HSV-1 at 50 ug/mL concentration. Type of series: functional. The method, boiled down: as §1
The nature of series [7]: In Vitro cytotoxicity […] at 500 ug/mL concentration. It is filed as organism-based. The essentials: as §2
Series [8] is described as follows: In Vitro cytotoxicity against HSV-1 at 5 ug/mL concentration. Type of series: organism-based. The settings on record: human alphaherpesvirus 1, in vitro. The method, boiled down:
as §2

The term inhibition denotes the change of the read-out against control, counted positive when it falls. A high value points to strong suppression. In the case of `O=[N+]([O-])c1c(O)nc(O)nc1NCCCCO`, the inhibition at 500 µg/mL in the series on Human alphaherpesvirus 1 [1] is 0%. The same molecule gave an inhibition at 5 µg/mL in the series on Human alphaherpesvirus 1 [2] of 0%. Besides, in the series with Human alphaherpesvirus 1 [3], testing at 0.05 µg/mL gave an inhibition of 0%. In series [4], this molecule displayed an inhibition at 50 ug/mL of 0%. The inhibition at 0.5 µg/mL with Human alphaherpesvirus 1 [5] amounted to 0%. Moreover, testing at 50 µg/mL in the series on Human alphaherpesvirus 1 [6] gave an inhibition of 0%. The inhibition at 500 ug/mL in series [7] was determined as 0%. This molecule also registered an inhibition at 5 ug/mL in series [8] of 0%.
Take `Nc1nc(O)c([N+](=O)[O-])c(NCCCCO)n1`: in the series on Human alphaherpesvirus 1 [1], at 500 µg/mL the inhibition was 0%. The same molecule registered an inhibition at 5 µg/mL with Human alphaherpesvirus 1 [2] of 0%. For the same molecule, at 0.05 µg/mL the inhibition in the series with Human alphaherpesvirus 1 [3] was 0%. In series [4], this molecule registered an inhibition at 50 ug/mL of 0%. Also, the inhibition at 0.5 µg/mL with Human alphaherpesvirus 1 [5] was 0%. For the same molecule, in the series with Human alphaherpesvirus 1 [6], testing at 50 µg/mL gave an inhibition of 0%. In addition, the inhibition at 500 ug/mL in series [7] came to 100%. The molecule also showed an inhibition at 5 ug/mL in series [8] of 0%.
As for `Nc1nc(O)c([N+](=O)[O-])c(NCCOCP(=O)(O)O)n1`, at 500 µg/mL the inhibition in the series with Human alphaherpesvirus 1 [1] was 0%. Further, the inhibition at 5 µg/mL with Human alphaherpesvirus 1 [2] stood at 0%. Besides, in the series on Human alphaherpesvirus 1 [3], testing at 0.05 µg/mL gave an inhibition of 0%. Moreover, in series [4], the inhibition at 50 ug/mL was 0%. The same molecule displayed an inhibition at 0.5 µg/mL in the series with Human alphaherpesvirus 1 [5] of 0%. Testing at 50 µg/mL in the series with Human alphaherpesvirus 1 [6] gave an inhibition of 0%. In series [7], this molecule had an inhibition at 500 ug/mL of 0%. The inhibition at 5 ug/mL in series [8] was determined as 0%.
As for `OCCCCNc1cc(O)nc(O)n1`, the inhibition at 500 µg/mL in the series with Human alphaherpesvirus 1 [1] was 0%. In the series with Human alphaherpesvirus 1 [2], the inhibition at 5 µg/mL is 0%. Moreover, the inhibition at 0.05 µg/mL in the series with Human alphaherpesvirus 1 [3] worked out at 0%. The molecule further yielded an inhibition at 50 ug/mL in series [4] of 0%. In the series with Human alphaherpesvirus 1 [5], this molecule came in with an inhibition at 0.5 µg/mL of 0%. In the series on Human alphaherpesvirus 1 [6], the inhibition at 50 µg/mL amounted to 0%. Moreover, in series [7], the inhibition at 500 ug/mL was 25%. The same molecule registered an inhibition at 5 ug/mL in series [8] of 0%.
Regarding `Nc1nc(Cl)cc(NCCCCO)n1`, testing at 500 µg/mL in the series on Human alphaherpesvirus 1 [1] gave an inhibition of 0%. The molecule further showed an inhibition at 5 µg/mL in the series on Human alphaherpesvirus 1 [2] of 0%. The molecule further displayed an inhibition at 0.05 µg/mL in the series with Human alphaherpesvirus 1 [3] of 0%. In series [4], this molecule returned an inhibition at 50 ug/mL of 0%. Besides, in the series with Human alphaherpesvirus 1 [5], 0.5 µg/mL produced 0% inhibition. This molecule showed an inhibition at 50 µg/mL in the series with Human alphaherpesvirus 1 [6] of 0%. Besides, the inhibition at 500 ug/mL in series [7] was 50%. In series [8], this molecule showed an inhibition at 5 ug/mL of 0%.
Regarding `Nc1nc(O)c(N)c(NCCOCP(=O)(O)O)n1`, testing at 5 µg/mL with Human alphaherpesvirus 1 [2] gave an inhibition of 100%. Also, in the series with Human alphaherpesvirus 1 [3], the inhibition at 0.05 µg/mL turned out to be 50%. This molecule also yielded an inhibition at 0.5 µg/mL in the series with Human alphaherpesvirus 1 [5] of 100%. In series [7], this molecule had an inhibition at 500 ug/mL of 75%.
Molecule `Nc1nc(O)c2ncn(COCCP(=O)(O)O)c2n1` registered an inhibition at 0.05 µg/mL in the series on Human alphaherpesvirus 1 [3] of 100%. The inhibition at 0.5 µg/mL in the series on Human alphaherpesvirus 1 [5] is 100%.
`Nc1nc(O)cc(NCCCCO)n1`: at 500 µg/mL the inhibition in the series with Human alphaherpesvirus 1 [1] was 0%. The inhibition at 5 µg/mL in the series on Human alphaherpesvirus 1 [2] turned out to be 0%. In the series on Human alphaherpesvirus 1 [3], this molecule returned an inhibition at 0.05 µg/mL of 0%. For the same molecule, the inhibition at 50 ug/mL in series [4] worked out at 0%. Further, at 0.5 µg/mL the inhibition in the series on Human alphaherpesvirus 1 [5] was 0%. Further, in the series on Human alphaherpesvirus 1 [6], 50 µg/mL produced 0% inhibition. In series [7], this molecule showed an inhibition at 500 ug/mL of 0%. The molecule also registered an inhibition at 5 ug/mL in series [8] of 0%.
Molecule `OCCCCNc1nc(O)nc(O)c1I` displayed an inhibition at 500 µg/mL in the series on Human alphaherpesvirus 1 [1] of 0%. Besides, testing at 5 µg/mL in the series on Human alphaherpesvirus 1 [2] gave an inhibition of 0%. The inhibition at 0.05 µg/mL with Human alphaherpesvirus 1 [3] came out at 0%. Besides, the inhibition at 50 ug/mL in series [4] was 100%. Besides, 0.5 µg/mL produced 0% inhibition in the series on Human alphaherpesvirus 1 [5]. At 50 µg/mL the inhibition in the series with Human alphaherpesvirus 1 [6] was 0%. The molecule also gave an inhibition at 500 ug/mL in series [7] of 100%. In series [8], this molecule registered an inhibition at 5 ug/mL of 0%.
With `Nc1nc2c(ncn2COCCO)c(=O)[nH]1` [ACYCLOVIR], the inhibition at 500 µg/mL in the series with Human alphaherpesvirus 1 [1] amounted to 100%. The inhibition at 5 µg/mL in the series with Human alphaherpesvirus 1 [2] was 100%. In the series with Human alphaherpesvirus 1 [3], this molecule displayed an inhibition at 0.05 µg/mL of 100%. The same molecule registered an inhibition at 50 ug/mL in series [4] of 0%. In the series on Human alphaherpesvirus 1 [5], this molecule had an inhibition at 0.5 µg/mL of 100%. The molecule also returned an inhibition at 50 µg/mL in the series on Human alphaherpesvirus 1 [6] of 100%. For the same molecule, the inhibition at 500 ug/mL in series [7] stood at 0%. The molecule further showed an inhibition at 5 ug/mL in series [8] of 0%.
In the series on Human alphaherpesvirus 1 [1], `CCc1cn([C@H]2C[C@H](O)[C@@H](CO)O2)c(=O)[nH]c1=O` [EDOXUDINE] yielded an inhibition at 500 µg/mL of 100%. The molecule also displayed an inhibition at 5 µg/mL in the series with Human alphaherpesvirus 1 [2] of 100%. Moreover, testing at 0.05 µg/mL with Human alphaherpesvirus 1 [3] gave an inhibition of 0%. Moreover, in series [4], the inhibition at 50 ug/mL worked out at 0%. The inhibition at 0.5 µg/mL in the series on Human alphaherpesvirus 1 [5] came to 25%. Further, testing at 50 µg/mL with Human alphaherpesvirus 1 [6] gave an inhibition of 100%. Further, the inhibition at 500 ug/mL in series [7] was 0%. Also, in series [8], the inhibition at 5 ug/mL came out at 0%.
